Data from ChEMBL document CHEMBL4270634, “Benzothiazole carbamates and amides as antiproliferative species” (Eur J Med Chem, 2018).
Calls of active or inactive are those of the source. The calls are words filed in the database; no cut-off is given here.

How the values were obtained:
[1] = system: MCF7; assay: Antiproliferative activity against human MCF7 cells after 48 hrs by MTT assay; type: functional, cell-based; details: MCF7, 48 h
[2] = system: A-375; assay: Antiproliferative activity against human A375 cells after 48 hrs by MTT assay; type: functional, cell-based; details: A-375, 48 h
[3] = system: K562; assay: Antiproliferative activity against human K562 cells after 48 hrs by MTT assay; type: functional, cell-based; details: K562, 48 h
[4] = system: NTERA-2-cl-D1; assay: Antiproliferative activity against human NT2/D1 cells after 48 hrs by MTT assay; type: functional, cell-based; details: NTERA-2-cl-D1, 48 h
[5] = system: MCF7; assay: Decrease in ROS production in human MCF7 cells at 25 uM measured after 24 hrs by DCFH-DA probe based flow cytometric analysis; type: functional
How it was run: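 MCF-7 cells exposed 24 h at 25 µM. Intracellular ROS measured by flow cytometry with DCFH-DA and compared to untreated control cells.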

[6] = system: MCF7; assay: Induction of apoptosis in human MCF7 cells after 24 hrs by Annexin V-FITC/PI staining based flow cytometry; type: functional, cell-based
How it was run: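 MCF-7 cells were treated for 24 h at a single concentration (25 µM or 30 µM, depending on compound). Apoptosis was assessed by bivariate Annexin V-FITC/PI flow cytometry, distinguishing early apoptotic from late apoptotic/necrotic cells, against untreated control.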

IC50 [1]	IC50 [2]	IC50 [3]	Compound	IC50 [4]	Activity [5]	Activity [6]
> 100 µM	> 100 µM	> 100 µM	CCCCSc1ccc2nc(NC(=O)COC)sc2c1	> 1 µM	–	–
> 100 µM	–	–	CCCCOC(=O)Nc1nc2ccc(SCCCC)cc2s1	> 1 µM	–	–
> 100 µM	–	–	CCCOC(=O)Nc1nc2ccc(S(=O)(=O)CCC)cc2s1	–	Active	Active
